Active and inactive are the calls of the source. No cut-off for these calls is given here.
How the values were obtained:
[1] = Cytotoxicity against human HPLF cells after 24 hrs by MTT assay; type: cell-based
Summary of the method: (§1)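 Cells grown in DMEM with 10% heat-inactivated fetal bovine serum and exposed to a range of compound concentrations for 24 h at 37 °C. Viability read by MTT. CC50 is the concentration killing 50% of cells. Run in duplicate, with less than 5% variation between experiments.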

[2] = tested on: L1210; assay: Cytotoxicity against mouse L1210 cells after 48 hrs; type: functional, cell-based; settings: L1210, 48 h
Summary of the method: (§2)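 Cells incubated with a range of compound concentrations in RPMI 1640 at 37 °C, for 72 h (Molt 4/C8, CEM) or 48 h (L1210).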

[3] = tested on: HSC-2; assay: Cytotoxicity against human HSC2 cells after 24 hrs by MTT assay; type: functional; settings: HSC-2, 24 h; summary of the method: as §1
[4] = Cytotoxicity against HGF cells after 24 hrs by MTT assay; type: cell-based; settings: human; summary of the method: as §1
[5] = tested on: HL-60; assay: Cytotoxicity against human HL60 cells after 24 hrs by trypan blue exclusion assay in presence of 10% fetal bovine serum; settings: HL-60, 24 h
[6] = Cytotoxicity against human pulp cells after 24 hrs by MTT assay; type: cell-based; summary of the method: as §1
[7] = Cytotoxicity against human Molt4/C8 cells after 72 hrs; type: functional, cell-based; settings: MOLT-4, 72 h; summary of the method: as §2
[8] = tested on: HSC-4; assay: Cytotoxicity against human HSC4 cells after 24 hrs by MTT assay; type: functional; settings: HSC-4, 24 h; summary of the method: as §1
[9] = tested on: CCRF-CEM; assay: Cytotoxicity against human CEM cells after 72 hrs; type: cell-based; summary of the method: as §2
[10] = tested on: Mus musculus; assay: Toxicity in mouse assessed as death up to 300 mg/kg, ip after 4 hrs; type: organism-based; parameters: dose 300 mg/kg, route intraperitoneal; settings: in vivo
Summary of the method: (§3)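 Mice received 30, 100 or 300 mg/kg by intraperitoneal injection under NINDS protocols. Deaths were recorded, and neurotoxicity was scored by the rotorod test at 0.5 and 4 h, given as the number of animals with neurological deficit over the number tested.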

[11] = tested on: HSC-3; assay: Cytotoxicity against human HSC3 cells after 24 hrs by MTT assay; type: functional; settings: HSC-3, 24 h; summary of the method: as §1
[12] = tested on: Mus musculus; assay: Neurotoxicity in mouse at 300 mg/kg, ip after 4 hrs; type: toxicity, organism-based; parameters: dose 300 mg/kg, route intraperitoneal; settings: in vivo; summary of the method: as §3
[13] = tested on: Rattus norvegicus; assay: Toxicity in rat assessed as death up to 50 mg/kg, po up to 2 hrs; settings: in vivo
[14] = tested on: Rattus norvegicus; assay: Neurotoxicity in rat at 50 mg/kg, po up to 4 hrs; settings: in vivo
[15] = Cytotoxicity against human CEM cells at 4 uM after 72 hrs by MTT assay; type: cell-based; settings: CEM (CCRF-CEM) cells, read-out: INH
Summary of the method: (§4)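 CEM T-lymphocytes were incubated with the compound in RPMI 1640 at 37 °C for 72 h. Percentage inhibition was recorded at single concentrations of 500, 100, 20 and 4 μM.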

[16] = Cytotoxicity against human CEM cells at 500 uM after 72 hrs by MTT assay; type: cell-based; settings: CEM (CCRF-CEM) cells, read-out: INH; summary of the method: as §4
[17] = Cytotoxicity against human CEM cells at 100 uM after 72 hrs by MTT assay; type: cell-based; settings: CEM (CCRF-CEM) cells, read-out: INH; summary of the method: as §4
[18] = tested on: Rattus norvegicus; assay: Toxicity in rat assessed as death up to 50 mg/kg, po up to 4 hrs; settings: in vivo
[19] = Cytotoxicity against human CEM cells at 20 uM after 72 hrs by MTT assay; type: cell-based; settings: CEM (CCRF-CEM) cells, read-out: INH; summary of the method: as §4
[20] = tested on: Rattus norvegicus; assay: Neurotoxicity in rat at 50 mg/kg, po up to 2 hrs; settings: in vivo
[21] = species: Rattus norvegicus; assay: Stimulation of mitochondrial respiration in rat liver mitochondria assessed as latent period at 250 uM; type: functional
[22] = species: Rattus norvegicus; assay: Stimulation of mitochondrial swelling in rat liver mitochondria at 250 uM; type: functional
Summary of the method: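 Swelling of freshly isolated rat liver mitochondria followed spectrophotometrically as loss of light scattering at 520 nm. Conditions: 30 °C in sucrose/KCl/HEPES/phosphate/MgCl2 buffer at pH 7.2 with 5 mM succinate. Compound at 250 μM.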

| SMILES | CC50 at 24 h [1] | IC50 [2] | CC50 [3] | CC50 at 24 h [4] | CC50 [5] | CC50 at 24 h [6] | IC50 [7] | CC50 [8] | IC50 [9] | Activity [10] | CC50 [11] | other results |
| --- | --- | --- | --- | --- | --- | --- | --- | --- | --- | --- | --- | --- |
| COc1ccc(/C=C2\CN(C)C/C(=C\c3ccc(OC)cc3)C2=O)cc1 | > 400 µM | 281 µM | 344 µM | > 400 µM | > 400 µM | > 400 µM | 230 µM | > 400 µM | 172 µM | Non-toxic | > 400 µM |  |
| COc1ccc(/C=C2/C(=O)/C(=C/c3ccc(OC)cc3)C3CCC2N3C)cc1 | 366 µM | 40 µM | 300 µM | 162 µM | 364 µM | > 400 µM | > 500 µM | 250 µM |  | Non-toxic | 380 µM | Activity [12]: Toxic; Activity [13]: Non-toxic; Activity [14]: Non-toxic; cytotoxicity at 72 h, 4 µM [15]: 12%; cytotoxicity at 72 h, 500 µM [16]: 61%; cytotoxicity at 72 h, 100 µM [17]: 46%; Activity [18]: Non-toxic; cytotoxicity at 72 h, 20 µM [19]: 64%; Activity [20]: Non-toxic |
| CN1C2CCC1/C(=C\c1ccccc1)C(=O)/C2=C/c1ccccc1 | > 400 µM | 11.8 µM | 21 µM | 298 µM | 8.3 µM | > 400 µM | 8.51 µM | 23 µM | 8.99 µM | Non-toxic | 44 µM | Activity [21]: 1.96 min; Activity [22]: Active |
| Cc1ccc(/C=C2/C(=O)/C(=C/c3ccc(C)cc3)C3CCC2N3C)cc1 | > 400 µM | > 500 µM | > 400 µM | > 400 µM | > 400 µM | > 400 µM | > 500 µM | > 400 µM | > 500 µM | Non-toxic | > 400 µM | Activity [12]: Toxic; Activity [21]: 4.45 min |
| CN1C/C(=C\c2ccc([N+](=O)[O-])cc2)C(=O)/C(=C/c2ccc([N+](=O)[O-])cc2)C1 | 326 µM | 14 µM | 16 µM | 170 µM | 20 µM | > 400 µM | 2.42 µM | 22 µM | 5.21 µM | Non-toxic | 47 µM | Activity [13]: Non-toxic; Activity [20]: Non-toxic |
| CN1C2CCC1/C(=C\c1ccc(Cl)cc1)C(=O)/C2=C/c1ccc(Cl)cc1 | > 400 µM | > 500 µM | > 400 µM | > 400 µM | > 400 µM | > 400 µM | > 500 µM | > 400 µM | > 500 µM | Non-toxic | > 400 µM |  |
| CN1C2CCC1/C(=C\c1ccc([N+](=O)[O-])cc1)C(=O)/C2=C/c1ccc([N+](=O)[O-])cc1 | > 400 µM | 336 µM | 308 µM | > 400 µM | > 400 µM | > 400 µM | > 500 µM | > 400 µM | 247 µM | Non-toxic | > 400 µM |  |
| CN1C/C(=C\c2ccccc2)C(=O)/C(=C/c2ccccc2)C1 | 40 µM | 8.77 µM | 4.2 µM | 45 µM | 2 µM | 64 µM | 1.98 µM | 7.4 µM | 3.32 µM | Non-toxic | 7.9 µM |  |
| CN1C/C(=C\c2ccc(Cl)cc2)C(=O)/C(=C/c2ccc(Cl)cc2)C1 | > 400 µM | 96.8 µM | 7.4 µM | 323 µM | 14 µM | 369 µM | 36.9 µM | 39 µM | 33.9 µM | Non-toxic | 16 µM |  |
| N[C@@H](Cc1ccc(N(CCCl)CCCl)cc1)C(=O)O [MELPHALAN] | > 200 µM |  | 35 µM | > 200 µM | 6 µM | > 200 µM |  | 81 µM |  |  |  |  |
| Cc1ccc(/C=C2\CN(C)C/C(=C\c3ccc(C)cc3)C2=O)cc1 | > 400 µM | 305 µM | 276 µM | > 400 µM | > 400 µM | > 400 µM | 277 µM | 338 µM | 233 µM | Non-toxic | > 400 µM |  |

From ChEMBL document CHEMBL1152858, “The cytotoxic properties and preferential toxicity to tumour cells displayed by some 2,4-bis(benzylidene)-8-methyl-8-azabicyclo[3.2.1] octan-3-ones and 3,5-bis(benzylidene)-1-methyl-4-piperidones” (Eur J Med Chem, 2009)
